Consider 6 compounds from ChEMBL document CHEMBL4130447, “A Bis-benzopyrroloisoquinoline Alkaloid Incorporating a Cyclobutane Core and a Chlorophenanthroindolizidine Alkaloid with Cytotoxic Activity from Ficus fistulosa var. tengerensis” (J Nat Prod, 2017).

In one test the test system is MDA-MB-468. Briefly: Cytotoxicity against human MDA-MB-468 cells assessed as decrease in cell viability after 72 hrs by CellTiter-Glo luminescence assay. The test is classed as functional, cell-based. The settings on record: MDA-MB-468, 72 h. The gist of the method:
(§1)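 Breast cancer lines were maintained in RPMI 1640 with 10% FBS and pen/strep at 37 °C and 5% CO2. Cells were plated at 1000/well, allowed 24 h, then treated 72 h with agents at 1.5–100 μM (diluted in phosphate buffer from a 100 mM DMSO stock). Paclitaxel at 0.01–10 μM served as the reference. Luminescent ATP read-out was used, with IC50 computed relative to 0.1% DMSO controls.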

The next test deals with MDA-MB-231. Briefly: Cytotoxicity against human MDA-MB-231 cells assessed as decrease in cell viability after 72 hrs by CellTiter-Glo luminescence assay. The following applies: MDA-MB-231, 72 h. Format: functional, cell-based. In short, it runs like this: as §1
A further test deals with MCF7. Nature of the test: Cytotoxicity against human MCF7 cells assessed as decrease in cell viability after 72 hrs by CellTiter-Glo luminescence assay. The test is classed as functional, cell-based. The settings on record: MCF7, 72 h. The gist of the method: as §1
In another test the test system is MCF-10A. Nature of the test: Cytotoxicity against human MCF10A cells assessed as decrease in cell viability after 72 hrs by CellTiter-Glo luminescence assay. Format: cell-based. The gist of the method: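 MCF10A (non-tumorigenic breast epithelial) cells were grown with 5% horse serum, 20 ng/mL EGF, 0.5 μg/mL hydrocortisone, 10 μg/mL insulin, and pen/strep at 37 °C and 5% CO2. Cells were seeded at 1000/well for 24 h, then exposed 72 h to 1.5–100 μM test agent diluted in phosphate buffer from a 100 mM DMSO stock. Viability was read by ATP luminescence. IC50 was calculated versus 0.1% DMSO-treated cells.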

A value given as a limit tells only on which side of the number the result lay.

As to `COc1cc2c3c(c4ccc(OC)c(Cl)c4c2cc1OC)CN1CCCC1C3` (racemic), the IC50 stood at 0.038 µM with MDA-MB-468, 0.48 µM with MDA-MB-231, 0.91 µM with MCF7 and 10.7 µM in the test with MCF-10A.

As for `COc1cc2cc(C3C(C(C)=O)C(C(C)=O)C3c3cc4cc(OC)c(OC)cc4c4c3CN3CCCC3C4)c3c(c2cc1OC)CC1CCCN1C3` (racemic), the IC50 in the test on MDA-MB-468, in the test with MDA-MB-231, in the test with MCF7 and in the test with MCF-10A was above 10 µM in each case.

In the case of `COc1cc2cc(CO)c3c(c2cc1OC)CC1CCCN1C3` (racemic), the IC50 in the test with MDA-MB-468, in the test on MDA-MB-231, in the test with MCF7 and in the test on MCF-10A was above 10 µM each time.

In the case of `COc1cc2cc([C@@H]3[C@H](C(C)=O)[C@@H](C(C)=O)[C@@H]3c3cc4cc(OC)c(OC)cc4c4c3CN3CCC[C@@H]3C4)c3c(c2cc1OC)C[C@@H]1CCCN1C3`, the IC50 in the test on MDA-MB-468 is 7.4 µM; in the test with MDA-MB-231, above 10 µM; in the test on MCF7 it was above 10 µM; with MCF-10A it was above 10 µM.

`CC(=O)O[C@H]1C(=O)[C@@]2(C)[C@H]([C@H](OC(=O)c3ccccc3)[C@]3(O)C[C@H](OC(=O)[C@H](O)[C@@H](NC(=O)c4ccccc4)c4ccccc4)C(C)=C1C3(C)C)[C@]1(OC(C)=O)CO[C@@H]1C[C@@H]2O` [PACLITAXEL]: the IC50 with MDA-MB-468 stood at 0.0061 µM; in the test on MDA-MB-231, 0.059 µM; in the test on MCF7, 0.0088 µM; in the test with MCF-10A, 0.0058 µM.

For the compound `COc1cc2cc([C@@H]3[C@@H](C(C)=O)[C@H](C(C)=O)[C@@H]3c3cc4cc(OC)c(OC)cc4c4c3CN3CCC[C@@H]3C4)c3c(c2cc1OC)C[C@@H]1CCCN1C3`, the IC50 in the test on MDA-MB-468, with MDA-MB-231, in the test with MCF7 and in the test with MCF-10A was above 10 µM throughout.
